Pf Dd2 growth = P. falciparum Dd2 growth inhibition. SYBR Green, 72 h; stronger effect = lower value. activity change, % at 10 µM. 94,000 tested, 2.3% active. AID 1159554; in the data active = activity change below about -80%; inconclusive = no clear call, values can overlap the other calls
KDM4C inh = KDM4C (human) demethylase inhibition; GST-KDM4C 2-372, H3K9me3 peptide, LANCE TR-FRET; Q9H3R0; AID 720574; inhibition, % at 12.5 µM; 96,000 tested, 0.15% active;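 active = mean replicate inhibition above about 25%, with at least 55% of replicates also reaching it, limit read from the data, passing the limit was not always enough; inconclusive = only one of those two conditions met; inactive = neither condition met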
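System: N-terminal GST-fused human GASC-1 (KDM4C) fragment, residues 2-372 / Amount: 10 nM GST-KDM4C in enzyme reaction / Also added: H3K9me3 peptide with Fe(II)/2OG / Times: 30 min demethylation and 1 h detection at room temperature / Signal: LANCE TR-FRET / Read-out basis: Fall in 671/618 emission ratio as inhibition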
IDH1 mut inh = inhibitors of human IDH1 R132H | IDH1 R132H reductase, diaphorase/resazurin fluorescence, 60 min | AID 624101 | O75874 | inhibition, % at 10 µM | 70,000 tested, 0.18% active; in the data active = inhibition above about 34%; inconclusive = no clear call, values can overlap the other calls; inactive = below about 11%
Target sequence (O75874 whole entry R132H): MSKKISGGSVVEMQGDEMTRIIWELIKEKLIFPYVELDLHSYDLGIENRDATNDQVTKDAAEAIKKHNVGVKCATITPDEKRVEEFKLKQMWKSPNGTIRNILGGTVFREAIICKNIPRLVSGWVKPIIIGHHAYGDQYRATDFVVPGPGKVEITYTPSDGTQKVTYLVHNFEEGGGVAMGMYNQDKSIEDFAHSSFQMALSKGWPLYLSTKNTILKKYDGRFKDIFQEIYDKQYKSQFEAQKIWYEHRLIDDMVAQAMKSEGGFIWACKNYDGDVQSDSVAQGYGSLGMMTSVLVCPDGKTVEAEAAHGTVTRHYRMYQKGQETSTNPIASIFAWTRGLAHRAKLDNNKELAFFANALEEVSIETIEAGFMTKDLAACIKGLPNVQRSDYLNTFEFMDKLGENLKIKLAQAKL
T cruzi growth-1 = T. cruzi proliferation inhibition | 77,000 tested, 5.9% active | T. cruzi beta-gal in NIH3T3, GalScreen luminescence, 90 h | inhibition, % at 8.34 µM;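 active = mean inhibition above about 93%, with at least 55% of replicates each passing it, limit read from the data, passing the limit was not always enough; inconclusive = only one of those two conditions holds; inactive = neither condition holds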
T cruzi growth-2 = blocks T. cruzi growth in NIH3T3 host cells; inhibition, % at 8.35 µM; T. cruzi beta-gal in NIH3T3, GalScreen luminescence, 90 h; shares compounds with T cruzi growth-1; 5,600 tested, 72% active; AID 651739;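 active = mean replicate inhibition above about 95% and at least 55% of replicates individually reaching it, limit read from the data; inconclusive = only one of the two criteria is met; inactive = neither criterion is met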
T cruzi growth-3 = Trypanosoma cruzi proliferation inhibition; shares compounds with T cruzi growth-1; T. cruzi beta-gal in NIH3T3, GalScreen luminescence, 90 h; inhibition, % at 2.09 µM; 5,600 tested, 21% active;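 active = mean inhibition above about 95%, with at least 55% of replicates also reaching it, limit read from the data; inconclusive = meets just one of the two conditions; inactive = meets neither condition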
3T3 cytotox = NIH/3T3 (mouse) viability loss; AID 651742; shares compounds with T cruzi growth-1; cytotoxicity (signal decrease), % at 8.35 µM; NIH/3T3 viability, CellTiter-Glo ATP luminescence, 90 h; 5,600 tested, 14% active;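 active = mean signal decrease across replicates above about 35% based on untreated-well scatter, with enough replicates individually passing, limit read from the data; inconclusive = no rule stated though some were filed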
3T3 cytotox 2 = NIH/3T3 (mouse) viability loss | NIH/3T3 viability, CellTiter-Glo ATP luminescence, 90 h | shares compounds with T cruzi growth-1 | 5,600 tested, 56% active | inhibition, % at 24.9 µM;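 active = mean loss of cell viability signal at or above a set limit, and enough replicates individually reaching it; inconclusive = meets only the mean limit or only the replicate share; inactive = meets neither condition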
Hits are given with their value. The list is not random: actives were taken first. Their share in the collection is about 5.8%.

Results for O=C(C[C@H]1CC[C@H]2[C@@H](COC[C@@H](O)CN2CCC(F)(F)F)O1)NCC1CCCCC1 ?
Pf Dd2 growth: inactive; KDM4C inh: inactive; T cruzi growth-1: inactive

What do the screens show for `C[C@H](CO)N1C[C@H](C)[C@H](CN(C)Cc2ccc(Oc3ccccc3)cc2)Oc2c(NC(=O)Nc3ccc(C(F)(F)F)cc3)cccc2C1=O`?
Pf Dd2 growth: inactive; KDM4C inh: inactive; T cruzi growth-1: 122; T cruzi growth-2: 103; T cruzi growth-3: 108; 3T3 cytotox: inactive; 3T3 cytotox 2: 106

What do the screens show for `O=c1c(-c2ccccc2)[n+]([O-])c2ccccc2n1OCc1ccccc1`?
IDH1 mut inh: inactive

How did C[C@@H]1CN([C@@H](C)CO)C(=O)Cc2cc(NS(=O)(=O)c3ccc(Cl)cc3)ccc2O[C@H]1CN(C)Cc1ccc2c(c1)OCO2 do in these assays?
Pf Dd2 growth: inactive; KDM4C inh: inactive; IDH1 mut inh: inactive; T cruzi growth-1: inactive

Results for Cc1ccccc1S(=O)(=O)N1CCCCN2[C@H](C1)[C@@H](c1ccc(-c3cncnc3)cc1)[C@@H]2CO ?
Pf Dd2 growth: inactive; KDM4C inh: inactive; T cruzi growth-1: inactive

What do the screens show for `COc1ccc(S(=O)(=O)Nc2cccc3c2O[C@@H](CN(C)Cc2ccc(Cl)c(Cl)c2)[C@H](C)CN([C@@H](C)CO)C3=O)cc1`?
Pf Dd2 growth: inactive; KDM4C inh: inactive; IDH1 mut inh: inactive; T cruzi growth-1: 102; T cruzi growth-2: 110; T cruzi growth-3: inactive; 3T3 cytotox: inactive; 3T3 cytotox 2: inactive

How did C[C@@H]1CN([C@@H](C)CO)C(=O)c2cc(NS(=O)(=O)c3cccs3)ccc2O[C@H]1CN(C)Cc1ccc(C(=O)Nc2ccccc2N)cc1 do in these assays?
Pf Dd2 growth: inactive; KDM4C inh: inactive; IDH1 mut inh: inactive; T cruzi growth-1: 107.9; T cruzi growth-2: 96.6; T cruzi growth-3: inactive; 3T3 cytotox: inactive; 3T3 cytotox 2: inactive

How did C[C@H](CO)N1C[C@H](C)[C@H](CN(C)C(=O)Nc2ccccc2)Oc2ncc(C#CC3CCCC3)cc2C1=O do in these assays?
Pf Dd2 growth: inactive; KDM4C inh: inactive; T cruzi growth-1: inactive

Results for Cc1ccc(S(=O)(=O)Nc2ccc3c(c2)C(=O)N([C@H](C)CO)C[C@H](C)[C@H](CN(C)C(=O)NC2CCCCC2)OCCCC[C@H](C)O3)cc1 ?
Pf Dd2 growth: inactive; KDM4C inh: inactive; T cruzi growth-1: 118; T cruzi growth-2: 105; T cruzi growth-3: inactive; 3T3 cytotox: inactive; 3T3 cytotox 2: inactive

What do the screens show for `O=S(=O)(c1ccccc1)N1CC[C@@H]2[C@H](CO)Nc3ccc(-c4ccccc4F)cc3[C@@H]21`?
Pf Dd2 growth: inactive; KDM4C inh: inactive; T cruzi growth-1: 109.2; T cruzi growth-2: inactive; T cruzi growth-3: 97.4; 3T3 cytotox: inactive; 3T3 cytotox 2: 51.7

Results for C[C@@H]1CN([C@H](C)CO)C(=O)c2cc(NC(=O)Nc3cccc4ccccc34)ccc2O[C@@H](C)CCCCO[C@H]1CN(C)Cc1ccncc1 ?
Pf Dd2 growth: inactive; KDM4C inh: inactive; T cruzi growth-1: 99.7; T cruzi growth-2: 107.2; T cruzi growth-3: inactive; 3T3 cytotox: 36.3; 3T3 cytotox 2: 46.9

Results for COc1cccc(C#Cc2ccc3c(c2)O[C@H](CN(C)S(=O)(=O)c2ccccc2F)[C@H](C)CN([C@@H](C)CO)S3(=O)=O)c1 ?
Pf Dd2 growth: inactive; KDM4C inh: inactive; IDH1 mut inh: inactive; T cruzi growth-1: 125; T cruzi growth-2: 109; T cruzi growth-3: 104; 3T3 cytotox: inactive; 3T3 cytotox 2: inactive

Results for C[C@@H]1CN([C@H](C)CO)C(=O)c2cccc(NC(=O)Nc3ccccc3)c2O[C@H]1CN(C)Cc1ccc(C(=O)Nc2ccccc2N)cc1 ?
Pf Dd2 growth: inactive; KDM4C inh: inactive; IDH1 mut inh: inactive; T cruzi growth-1: inactive

How did C[C@@H]1CCCCO[C@@H](CN(C)C(=O)Nc2ccc(F)cc2)[C@H](C)CN([C@@H](C)CO)C(=O)c2cc(NC(=O)Nc3ccc(C(F)(F)F)cc3)ccc2O1 do in these assays?
Pf Dd2 growth: inactive; KDM4C inh: inactive; T cruzi growth-1: 95.4; T cruzi growth-2: 105.4; T cruzi growth-3: 104.3; 3T3 cytotox: inactive; 3T3 cytotox 2: inactive

Results for Cn1cnc(S(=O)(=O)N2CC[C@H]3[C@H](CO)Nc4ccc(-c5cccc(F)c5)cc4[C@H]32)c1 ?
Pf Dd2 growth: inactive; KDM4C inh: inactive; T cruzi growth-1: 110.1; T cruzi growth-2: 98.8; T cruzi growth-3: inactive; 3T3 cytotox: inactive; 3T3 cytotox 2: inactive
